Source: ChEMBL document CHEMBL2093137, “WHO-TDR NTD Screening”
Values after ≈ are worked out from the molar mass of the structure shown.

Legend:
[1] = test system: Trypanosoma brucei brucei; assay: WHO-TDR: Human African Trypanosomiasis (HAT); type: functional, organism-based; conditions: Squib-427
Method in brief: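 Values are IC50 figures for antiparasitic potency. They come from a whole-organism screen of 10,000 diverse Life Chemicals compounds against bloodstream-form Trypanosoma brucei (Squib 427 strain).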

Leishmania infantum = assay: WHO-TDR: Leishmaniasis; type: functional, organism-based, Mus musculus; conditions: Macrophage
Method in brief: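 Values are IC50 figures for antiparasitic potency. They come from a whole-organism screen of a 10,000-compound diverse Life Chemicals library against Leishmania infantum MHOM/MA(BE)/67 amastigotes inside murine peritoneal macrophage host cells.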

Schistosoma mansoni = assay: WHO-TDR: Schistosomiasis; type: functional; set-up: concentration or dose not given beside the values
Method in brief: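 Values are reported as percent inhibition and IC50. They come from a whole-organism screen of a 10,000-compound diverse Life Chemicals library against larval and/or adult worms of Schistosoma mansoni, Puerto Rican strain. The library had been filtered for drug-likeness and reactive groups.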

Plasmodium falciparum K1 = assay: WHO-TDR: Malaria; type: functional, organism-based, Homo sapiens; conditions: Erythrocyte
Method in brief: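 Values are IC50 figures for antiplasmodial potency. They come from a whole-organism screen of 10,000 diverse Life Chemicals compounds against Plasmodium falciparum K1 growing inside human red blood cells, run by previously published standard procedures.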

Onchocerca ochengi = assay: WHO-TDR: Onchocerciasis; type: functional; set-up: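 at 12.5 µM on microfilariae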
Method in brief: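 Values are reported as percent inhibition and as IC50. They come from a whole-organism screen of a 10,000-compound diverse Life Chemicals library against microfilariae of Onchocerca ochengi or Onchocerca lienalis. The screen followed previously published standard procedures, with reference drugs as positive controls.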

Trypanosoma cruzi = assay: WHO-TDR: Chagas disease; type: functional, organism-based, Homo sapiens; conditions: MRC5
Method in brief: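 Intracellular amastigotes of the Trypanosoma cruzi Tulahuen CL2 beta-galactosidase strain, grown in MRC-5SV2 human lung fibroblast host cells, were tested in a whole-organism screen. The compounds came from a 10,000-member diverse Life Chemicals library that had been filtered for drug-likeness and reactive groups. Previously published standard procedures were followed, with a reference drug as positive control, and potency is reported as IC50.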

[2] = WHO-TDR: Cytotoxicity; type: toxicity, cell-based; conditions: human, MRC5 cells
Brugia malayi = assay: WHO-TDR: Lymphatic Filariasis; type: functional; set-up: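 tested at 10 µM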
Method in brief: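 Values are percent inhibition and IC50 from a whole-organism screen against Brugia malayi microfilariae. The compounds, 10,000 in all, came from a diverse Life Chemicals library filtered for drug-likeness and reactive groups.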

| IC50 [1] [µg/mL] | IC50 (Leishmania infantum) [µg/mL] | IC50 (Plasmodium falciparum K1) [µg/mL] | SMILES | % Inhibition (Schistosoma mansoni) [%] | % Inhibition (Onchocerca ochengi) [%] | IC50 (Trypanosoma cruzi) [µg/mL] | IC50 [2] [µg/mL] | % Inhibition (Brugia malayi) [%] |
| --- | --- | --- | --- | --- | --- | --- | --- | --- |
| 4.09 (≈ 10.2 µM) | > 12 | 5.9 (≈ 14.7 µM) | Cc1ccnc(Nc2ccc(NCCNC(=O)c3ccc(F)cc3Cl)nn2)c1 | 0 | 100 | > 12 | > 12 | 25 |
| 3.82 (≈ 9.71 µM) | > 11.8 | 9.93 (≈ 25.2 µM) | COc1cccc(NC(=O)NCCNc2ccc(Nc3cc(C)ccn3)nn2)c1 | 0 | 100 | > 11.8 | > 11.8 | 25 |
| > 11.4 | > 11.4 | > 11.4 | Cc1ccnc(Nc2ccc(NCCNC(=O)Nc3ccc(F)cc3)nn2)c1 | 0 | 100 | > 11.4 | > 11.4 | 0 |
| 3.91 (≈ 9.71 µM) | 3.91 (≈ 9.71 µM) | 12.1 (≈ 30 µM) | Cc1ccnc(Nc2ccc(NCCNS(=O)(=O)c3ccc(F)cc3)nn2)c1 | 0 | 100 | 4.13 (≈ 10.3 µM) | > 12.1 | 50 |
| 4.66 (≈ 10.5 µM) | > 13.3 | 5.13 (≈ 11.5 µM) | COc1ccc(OC)c(S(=O)(=O)NCCNc2ccc(Nc3cc(C)ccn3)nn2)c1 | 0 | 100 | > 13.3 | > 13.3 | 50 |
| 4.02 (≈ 9.6 µM) | > 12.6 | > 12.6 | Cc1ccnc(Nc2ccc(NCCNS(=O)(=O)c3cccc(Cl)c3)nn2)c1 | 0 | 100 | > 12.6 | > 12.6 | 0 |
| > 11.8 | 0.381 (≈ 0.971 µM) | > 11.8 | Cc1ccnc(Nc2ccc(N3CCN(C(=O)c4ccc(F)cc4)CC3)nn2)c1 | 0 | 0 | > 11.8 | > 11.8 | 0 |
| 5.21 (≈ 12.4 µM) | > 12.6 | 9.16 (≈ 21.8 µM) | COc1cccc(NC(=O)N2CCN(c3ccc(Nc4cc(C)ccn4)nn3)CC2)c1 | 0 | 100 | > 12.6 | > 12.6 | 0 |
| 5.79 (≈ 14.2 µM) | > 12.2 | > 12.2 | Cc1ccnc(Nc2ccc(N3CCN(C(=O)Nc4cccc(F)c4)CC3)nn2)c1 | 0 | 100 | > 12.2 | > 12.2 | 75 |
| > 12.5 | > 12.5 | 8.24 (≈ 19.7 µM) | CCc1ccc(NC(=O)N2CCN(c3ccc(Nc4cc(C)ccn4)nn3)CC2)cc1 | 0 | 100 | > 12.5 | > 12.5 | 50 |
| > 11.3 | > 11.3 | 3.3 (≈ 8.76 µM) | CCc1ccc(C(=O)NCCNc2ccc(Nc3cccc(C)n3)nn2)cc1 | 0 | 100 | > 11.3 | 6.22 (≈ 16.5 µM) | 0 |
| > 10.9 | > 10.9 | 4.75 (≈ 13.1 µM) | Cc1cccc(Nc2ccc(NCCNC(=O)Nc3ccccc3)nn2)n1 | 0 | 100 | > 10.9 | 10.4 (≈ 28.7 µM) | 0 |
| 4.13 (≈ 10.5 µM) | > 11.8 | 4.98 (≈ 12.6 µM) | COc1cccc(NC(=O)NCCNc2ccc(Nc3cccc(C)n3)nn2)c1 | 0 | 100 | > 11.8 | > 11.8 | 0 |
| > 11.4 | > 11.4 | 8.36 (≈ 21.9 µM) | Cc1cccc(Nc2ccc(NCCNC(=O)Nc3ccc(F)cc3)nn2)n1 | 0 | 100 | > 11.4 | > 11.4 | 0 |
